What was measured:
[1] = Half life in Sprague-Dawley rat intestinal homogenates at 5 mM by HPLC analysis; assay type: ADME, tissue-based, Intestine
How it was run: (§1)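 Jejunum and liver homogenates from male SD rats in pH 7.4 PBS, adjusted to 200 µg/mL protein, and rat plasma. Each incubated with compound at 5 mM at 37 °C.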

[2] = molecular target: T1, Solute carrier family 22 member 1 (Homo sapiens, UniProt O15245); assay: Substrate activity at OCT1 in human Caco2 cells assessed as protein-mediated drug uptake at 0.5 mM measured after 10 mins in absence of OCT1 substrate metformin by UPLC-MS/MS analysis; assay type: ADME, cell-based; settings: caco-2, 10 min, 500 µM
T1 sequence (O15245 whole entry): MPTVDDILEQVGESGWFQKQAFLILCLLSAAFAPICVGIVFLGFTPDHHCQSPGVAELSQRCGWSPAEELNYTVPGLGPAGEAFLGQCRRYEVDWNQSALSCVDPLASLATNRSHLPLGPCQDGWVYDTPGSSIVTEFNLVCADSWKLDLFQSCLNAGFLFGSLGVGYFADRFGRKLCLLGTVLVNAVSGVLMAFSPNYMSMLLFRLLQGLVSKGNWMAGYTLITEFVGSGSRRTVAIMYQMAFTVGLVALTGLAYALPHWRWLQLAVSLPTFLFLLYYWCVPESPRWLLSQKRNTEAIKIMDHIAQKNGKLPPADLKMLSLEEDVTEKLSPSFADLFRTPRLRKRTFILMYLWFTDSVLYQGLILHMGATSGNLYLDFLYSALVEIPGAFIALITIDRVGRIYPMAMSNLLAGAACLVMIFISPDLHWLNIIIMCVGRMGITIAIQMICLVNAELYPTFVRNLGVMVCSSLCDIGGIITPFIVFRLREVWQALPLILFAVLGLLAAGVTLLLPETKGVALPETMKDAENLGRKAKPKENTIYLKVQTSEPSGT
How it was run: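 Caco-2 cells in 24-well plates took up 0.5 mM compound for 10 min at 37 °C, with or without 50 mM captopril ([…]) or metformin (OCT1-3 substrate). Cells were washed in ice-cold PBS and homogenised in water; lysate protein was measured and drug assayed by UPLC-MS/MS. n=3.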

[3] = Half life in pH 1.2 simulated gastric fluid at 5 mM by HPLC analysis; assay type: ADME
How it was run: (§2)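 Compound at 5 mM in 0.1 M HCl, pH 4.5 acetate buffer, pH 5.8/6.8/7.2 phosphate buffers, SGF (pH 1.2) and SIF (pH 6.8), prepared per Chinese Pharmacopoeia. Samples taken at 0-20 h and analyzed by HPLC-UV. k = 2.303×slope of log C versus time; t1/2 = 0.693/k.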

[4] = Apparent permeability across human Caco2 cells at 0.5 mM measured after 5 to 60 mins by UPLC-MS/MS analysis; assay type: ADME, cell-based; settings: caco-2, 500 µM
How it was run: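 Caco-2 cells grown on 0.4 µm transwell inserts; monolayers used only with TEER >300 Ω/cm². Compound at 0.5 mM in apical pH 6.0 HBSS, basolateral pH 7.4 HBSS, 37 °C. Basolateral samples taken at 5, 15, 30, 45 and 60 min. Quantified by UPLC-MS/MS; Papp from steady-state flux, area and initial donor concentration. Three repeats.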

[5] = Half life in pH 7.2 phosphate buffer at 5 mM by HPLC analysis; assay type: physicochemical; how it was run: as §2
[6] = Half life in pH 4.5 acetate buffer at 5 mM by HPLC analysis; assay type: physicochemical; how it was run: as §2
[7] = Half life in pH 6.8 simulated intestinal fluid at 5 mM by HPLC analysis; assay type: ADME; how it was run: as §2
[8] = Half life in Sprague-Dawley rat plasma at 5 mM by HPLC analysis; assay type: ADME, cell-free; how it was run: as §1
[9] = molecular target: T2, Solute carrier family 15 member 1 (Rattus norvegicus, UniProt P51574); assay: Ratio of compound effect for substrate activity at PEPT1 in Sprague-Dawley rat jejunum assessed as effective permeability in absence of non-metabolized PEPT1 substrate Gly-Sar to compound effect for substrate activity at PEPT1 in Sprague-Dawley rat jejunum assessed as effective permeability in presence of non-metabolized PEPT1 substrate Gly-Sar; assay type: ADME
T2 sequence (P51574 whole entry): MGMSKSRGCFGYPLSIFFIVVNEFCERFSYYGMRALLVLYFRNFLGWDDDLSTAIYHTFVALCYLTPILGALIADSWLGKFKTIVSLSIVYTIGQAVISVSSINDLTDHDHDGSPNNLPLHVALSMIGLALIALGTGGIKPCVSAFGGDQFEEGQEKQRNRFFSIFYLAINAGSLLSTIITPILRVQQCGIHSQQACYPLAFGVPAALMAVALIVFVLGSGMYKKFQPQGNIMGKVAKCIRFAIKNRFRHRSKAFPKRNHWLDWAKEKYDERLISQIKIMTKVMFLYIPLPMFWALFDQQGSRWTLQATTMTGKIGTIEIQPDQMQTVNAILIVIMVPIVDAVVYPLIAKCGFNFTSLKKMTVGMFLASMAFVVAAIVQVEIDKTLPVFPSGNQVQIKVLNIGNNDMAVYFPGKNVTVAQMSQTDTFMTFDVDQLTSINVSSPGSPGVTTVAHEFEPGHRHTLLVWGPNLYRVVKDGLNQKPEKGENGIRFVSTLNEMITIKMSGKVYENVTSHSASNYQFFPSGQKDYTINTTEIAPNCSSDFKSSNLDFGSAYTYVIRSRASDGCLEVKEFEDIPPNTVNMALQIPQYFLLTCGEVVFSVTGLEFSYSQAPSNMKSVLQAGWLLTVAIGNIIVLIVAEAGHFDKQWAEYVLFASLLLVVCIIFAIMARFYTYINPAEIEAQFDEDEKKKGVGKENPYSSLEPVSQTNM

[10] = molecular target: T2, Solute carrier family 15 member 1; assay: Substrate activity at PEPT1 in Sprague-Dawley rat jejunum assessed as effective permeability at 5 mM measured after 15 to 120 mins by HPLC analysis; assay type: ADME, tissue-based; settings: 5000 µM
How it was run: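 In situ single-pass jejunal perfusion in fasted (12 h) male SD rats anaesthetised with urethane 1.5 g/kg i.p. About 10 cm of jejunum was perfused at 0.2 mL/min with pH 6.0 HEPES buffer containing 5 mM compound. Outflow was collected 15–120 min after steady state and assayed by HPLC. Peff was calculated from outlet/inlet concentration and volume ratios and segment radius and length.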

half-life at 5000 µM [1] [h] | Drug uptake [2] | half-life at 5000 µM [3] [h] | Papp [4] | half-life at 5000 µM [5] [h] | half-life at 5000 µM [6] [h] | half-life at 5000 µM [7] [h] | half-life at 5000 µM [8] [h] | Ratio [9] | Peff [10] | Structure (SMILES)
< 0.16 | Not Active | > 20 | Permeable | 5.5 | > 20 | 7.9 | 2.9 | 6.8 | Permeable | CC(C)[C@H](N)C(=O)OC[C@@H]1NC(=O)[C@@H]2C[C@@H](O)CN2C1=O
> 20 | Not Active | > 20 | Impermeable | > 20 | > 20 | > 20 | > 20 | 2.5 | Permeable | O=C1N[C@@H](CO)C(=O)N2C[C@H](O)C[C@@H]12

Source: ChEMBL document CHEMBL4373712, “Bioactivatable Pseudotripeptidization of Cyclic Dipeptides To Increase the Affinity toward Oligopeptide Transporter 1 for Enhanced Oral Absorption: An Application to Cyclo(l-Hyp-l-Ser) (JBP485)” (J Med Chem, 2019)
